This passage reports Ki, inhibition and Activity results from ChEMBL document CHEMBL1143739, “SAR study of bicyclo[4.1.0]heptanes as melanin-concentrating hormone receptor R1 antagonists: taming hERG” (Bioorg Med Chem, 2007).

In series [1] the target is Melanin-concentrating hormone receptor 1 (Homo sapiens, UniProt Q99705). Nature of the series: Displacement of [125I]MCH from MCHR1 expressed in CHO cells. It is filed as cell-based. Summed up:
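Human MCH R1, CHO cell membranes (0.1 mg/mL) on SPA beads (1 mg/mL). Buffer: 25 mM HEPES, 10 mM MgCl2, 5 mM MnCl2, 0.1% BSA, pH 7.4. Incubation 2–4 h at room temperature, scintillation count. Ki by non-linear regression; mean ± range of two determinations, each in quadruplicate.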
(In general: Loss of bound radioactivity is the signal in a displacement assay; it reports binding, not function.)

Series [2] concerns the target T1, hERG (KCNH2) (Homo sapiens, UniProt Q12809). Nature of the series: Inhibition of hERG expressed in CHO cells at […] by rubidium efflux assay. Type of series: toxicity, cell-based. The conditions noted are these: CHO cells that express hERG.
In series [3] the target is T1, hERG (KCNH2). Nature of the series: (§1) Inhibition of hERG expressed in CHO cells at 5 ug/mL by rubidium efflux assay. It is filed as toxicity, cell-based. The note with it: CHO cells that express hERG. The method, boiled down:
(§2)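 hERG-CHO cells plated 24 h, then loaded 3 h in HEPES-buffered saline with 5.4 mM RbCl. Compound added and equilibrated 30 min at 37 °C. Cells washed three times in Rb-free saline (5.4 mM KCl), then depolarized 5 min with 45.4 mM KCl.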
(hERG is a cardiac potassium channel; its block is linked to QT prolongation.)

The target of series [4] is Melanin-concentrating hormone receptor 1 (Mus musculus) (UniProt Q8JZL2). Nature of the series: Ex vivo displacement of [125I]S36057 binding from mouse brain MCHR1 at 30 mg/kg, po after 24 hrs. Type of series: functional, organism-based. Also on record: dose 30 mg/kg.
Series [5] shares this target. Kind of series: Ex vivo displacement of [125I]S36057 binding from mouse brain MCHR1 at 30 mg/kg, po after 6 hrs. Also on record: dose 30 mg/kg. It is filed as functional, organism-based.
Series [6] concerns the target Voltage-gated inwardly rectifying potassium channel KCNH2 (Homo sapiens, UniProt Q12809). The description is as §1. The note with it: cho. Type of series: toxicity, cell-based. The method, boiled down:
as §2

Molecules are shown by their SMILES. Activity calls are given as the source filed them. No cut-off for these calls is given here.

Voltage-gated inwardly rectifying potassium channel KCNH2, sequence (Q12809 whole entry): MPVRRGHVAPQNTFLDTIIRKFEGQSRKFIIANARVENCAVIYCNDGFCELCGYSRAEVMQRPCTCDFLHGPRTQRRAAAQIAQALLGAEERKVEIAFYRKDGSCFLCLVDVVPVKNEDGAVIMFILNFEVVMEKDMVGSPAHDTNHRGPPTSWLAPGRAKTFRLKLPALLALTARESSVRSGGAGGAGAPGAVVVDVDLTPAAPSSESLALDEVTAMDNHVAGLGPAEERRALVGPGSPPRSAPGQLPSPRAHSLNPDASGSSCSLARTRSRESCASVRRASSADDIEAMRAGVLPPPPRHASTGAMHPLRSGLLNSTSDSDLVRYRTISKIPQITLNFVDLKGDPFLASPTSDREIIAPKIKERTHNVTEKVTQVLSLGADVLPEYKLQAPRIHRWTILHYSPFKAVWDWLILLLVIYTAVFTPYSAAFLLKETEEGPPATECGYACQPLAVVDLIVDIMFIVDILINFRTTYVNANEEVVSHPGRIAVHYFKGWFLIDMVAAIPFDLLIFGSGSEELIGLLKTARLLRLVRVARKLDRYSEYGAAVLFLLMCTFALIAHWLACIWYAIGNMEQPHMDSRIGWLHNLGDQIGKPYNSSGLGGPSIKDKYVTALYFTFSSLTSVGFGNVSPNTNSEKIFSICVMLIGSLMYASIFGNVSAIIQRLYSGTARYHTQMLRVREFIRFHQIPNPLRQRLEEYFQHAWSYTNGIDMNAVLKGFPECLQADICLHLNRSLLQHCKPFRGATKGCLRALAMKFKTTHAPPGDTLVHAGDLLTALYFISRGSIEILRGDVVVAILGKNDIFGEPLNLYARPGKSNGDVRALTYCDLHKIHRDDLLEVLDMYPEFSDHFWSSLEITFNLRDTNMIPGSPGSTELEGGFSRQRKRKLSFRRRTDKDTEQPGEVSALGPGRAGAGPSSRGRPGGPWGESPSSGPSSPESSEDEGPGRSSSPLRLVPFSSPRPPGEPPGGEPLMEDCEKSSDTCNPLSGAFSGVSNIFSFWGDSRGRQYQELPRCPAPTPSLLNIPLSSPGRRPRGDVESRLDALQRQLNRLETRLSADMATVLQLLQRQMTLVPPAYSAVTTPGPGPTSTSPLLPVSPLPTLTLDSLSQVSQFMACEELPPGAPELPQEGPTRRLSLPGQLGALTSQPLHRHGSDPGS
T1 sequence (Q12809 whole entry): as above
Melanin-concentrating hormone receptor 1 (Mus musculus), sequence (Q8JZL2 whole entry): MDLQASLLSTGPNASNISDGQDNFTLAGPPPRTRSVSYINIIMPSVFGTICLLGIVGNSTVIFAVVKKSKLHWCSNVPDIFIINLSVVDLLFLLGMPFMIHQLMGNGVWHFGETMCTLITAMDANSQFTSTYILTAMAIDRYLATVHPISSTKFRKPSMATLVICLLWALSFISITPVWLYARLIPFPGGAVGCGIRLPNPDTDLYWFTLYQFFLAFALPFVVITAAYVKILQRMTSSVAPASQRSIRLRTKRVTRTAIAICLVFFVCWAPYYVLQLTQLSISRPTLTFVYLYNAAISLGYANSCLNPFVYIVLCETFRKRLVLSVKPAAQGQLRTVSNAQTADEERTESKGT
Melanin-concentrating hormone receptor 1, sequence (Q99705 whole entry): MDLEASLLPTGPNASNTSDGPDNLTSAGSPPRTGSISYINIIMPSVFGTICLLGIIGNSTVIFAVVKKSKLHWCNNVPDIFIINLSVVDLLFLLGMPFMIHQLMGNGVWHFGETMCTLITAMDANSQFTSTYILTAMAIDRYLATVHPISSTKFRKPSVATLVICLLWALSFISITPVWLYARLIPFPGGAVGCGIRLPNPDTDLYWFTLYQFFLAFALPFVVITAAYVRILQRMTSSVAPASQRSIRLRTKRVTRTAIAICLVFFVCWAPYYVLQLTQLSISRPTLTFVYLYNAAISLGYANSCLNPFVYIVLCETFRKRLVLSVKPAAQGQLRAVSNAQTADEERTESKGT

The Ki is the dissociation constant of the complex between target and ligand, obtained from inhibition or displacement. Low readings indicate tighter binding, high ones weaker binding. By inhibition is commonly meant the percentage by which the read-out fell short of the control. A low value points to a response near the control. Compound `CC(C)N(CCN(C(=O)Nc1ccc(F)c(Cl)c1)[C@@H]1CC[C@]2(c3cccc(C#N)c3)CC2C1)C(C)C` (some centres undefined) displayed a Ki in series [1] of 5 nM. Moreover, the inhibition at […] against hERG (KCNH2) [2] was determined as 44%. Moreover, the inhibition at 5 ug/mL against hERG (KCNH2) [3] worked out at 78%. Besides, in series [4], the result was inactive. In series [5], this compound gave an Activity of 83%.

In turn, `CC(C)N(CCO)CCN(C(=O)Nc1cc(Cl)nc(Cl)c1)[C@@H]1CC[C@]2(c3cccc(C#N)c3)CC2C1` (some centres undefined) yielded a Ki in series [1] of 1.6 nM. In addition, the Activity entry was “Not Active” in series [6] and 99% in series [5]. Also, in series [4], the outcome was inactive.

In series [1], `CC(C)NCCN(C(=O)Nc1cc(Cl)nc(Cl)c1)[C@@H]1CC[C@]2(c3cccc(C#N)c3)CC2C1` (some centres undefined) had a Ki of 1.9 nM. The Activity entry is “Not Active” in series [6], 70% in series [4] and 93% in series [5].

`CC(C)N(CCN(C(=O)Nc1ccc(F)c(Cl)c1)[C@@H]1CC[C@]2(c3cccc(C#N)c3)CC2C1)[C@H](C)CO` (some centres undefined): in series [1], the affinity corresponds to a Ki of 9.4 nM. Besides, the Activity result in series [6] is “Not Active”; in series [4], 25%; in series [5], 73%.

Take `CC(C)N(CCN(C(=O)Nc1cc(Cl)nc(Cl)c1)[C@@H]1CC[C@]2(c3cccc(C#N)c3)CC2C1)[C@@H](C)CO` (some centres undefined): in series [1], the affinity, expressed as Ki, was 1.6 nM. The compound also came in with an inhibition at 5 ug/mL against hERG (KCNH2) [3] of 60%. Besides, the Activity in series [4] was determined as 81%; in series [5], 99%.

Compound `CC(C)N(CCO)CCN(C(=O)Nc1ccc(F)c(Cl)c1)[C@@H]1CC[C@]2(c3cccc(C#N)c3)CC2C1` (some centres undefined) returned a Ki in series [1] of 8.7 nM. The compound also displayed an inhibition at 5 ug/mL against hERG (KCNH2) [3] of 88%. The Activity in series [4] turned out to be 38%; in series [5] it was 73%.

`N#Cc1ccc(C2=CCC(N(CCN3CCCC3)C(=O)Nc3ccc(F)c(Cl)c3)CC2)s1` (centres undefined): in series [1], the affinity, expressed as Ki, was 4.2 nM. Moreover, the inhibition at 5 ug/mL against hERG (KCNH2) [3] was determined as 74%. Also, the Activity in series [4] turned out to be 97%; in series [5], 84%.
